The text below walks through data of ChEMBL document CHEMBL1136747, “Influence of the 5-HT6 receptor on acetylcholine release in the cortex: pharmacological characterization of 4-(2-bromo-6-pyrrolidin-1-ylpyridine-4-sulfonyl)phenylamine, a potent and selective 5-HT6 receptor antagonist” (J Med Chem, 2003).

SMILES strings stand for the structures.

For data set [1], the target named is 5-hydroxytryptamine receptor 1D (Homo sapiens, UniProt P28221). Briefly: Binding constant towards serotonin receptor subtype 5-hydroxytryptamine 1D receptor expressed in HEK 293 cells using [3H]LSD as radioligand. The data set is classed as cell-based, HEK293.
Chain of 5-hydroxytryptamine receptor 1D (P28221 whole entry): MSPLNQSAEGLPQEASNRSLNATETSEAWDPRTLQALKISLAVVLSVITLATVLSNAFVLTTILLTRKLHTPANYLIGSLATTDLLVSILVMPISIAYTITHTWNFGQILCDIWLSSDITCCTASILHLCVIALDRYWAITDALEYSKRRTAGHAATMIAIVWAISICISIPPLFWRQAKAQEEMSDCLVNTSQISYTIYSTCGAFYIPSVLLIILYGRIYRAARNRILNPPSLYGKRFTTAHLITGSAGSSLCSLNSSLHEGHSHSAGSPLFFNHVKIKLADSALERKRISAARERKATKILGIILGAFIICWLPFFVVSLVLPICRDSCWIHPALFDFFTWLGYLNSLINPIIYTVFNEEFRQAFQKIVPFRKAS
The target of data set [2] is T1, 5-hydroxytryptamine receptor 2C (Homo sapiens, UniProt P28335).
T1 sequence (P28335 whole entry): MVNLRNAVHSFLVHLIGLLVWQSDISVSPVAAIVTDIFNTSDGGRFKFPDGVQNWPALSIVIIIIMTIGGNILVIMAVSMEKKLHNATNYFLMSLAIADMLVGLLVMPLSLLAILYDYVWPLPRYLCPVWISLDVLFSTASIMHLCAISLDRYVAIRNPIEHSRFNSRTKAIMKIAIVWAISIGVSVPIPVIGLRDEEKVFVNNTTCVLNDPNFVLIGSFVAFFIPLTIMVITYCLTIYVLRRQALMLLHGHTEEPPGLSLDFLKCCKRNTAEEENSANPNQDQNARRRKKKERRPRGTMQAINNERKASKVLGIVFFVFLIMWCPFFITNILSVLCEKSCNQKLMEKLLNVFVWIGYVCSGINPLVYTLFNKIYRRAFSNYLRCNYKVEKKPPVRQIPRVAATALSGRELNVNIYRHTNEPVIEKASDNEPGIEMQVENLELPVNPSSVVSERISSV
Briefly: Binding constant towards serotonin receptor subtype 5-hydroxytryptamine 2C receptor expressed in 3T3 cells using [3H]5-HT as radioligand. The data set is classed as cell-based, NIH3T3.

Data set [3] concerns the target 5-hydroxytryptamine receptor 7 (Homo sapiens, UniProt P34969). Briefly: Binding constant towards serotonin receptor subtype 5-hydroxytryptamine 7 receptor expressed in CHO cells using [3H]LSD as radioligand. The data set is classed as cell-based.
The target of data set [4] is T2, 5-hydroxytryptamine receptor 6 (Homo sapiens, UniProt P50406). Briefly: Binding constant towards serotonin receptor subtype 5-hydroxytryptamine 6 receptor expressed in HeLa cells using [3H]LSD as radioligand. The format is cell-based. An outline of the steps:
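Radioligand binding to human recombinant 5-HT6 receptor expressed in HeLa cells with [3H]-LSD. Values are the mean ± SEM of three independent determinations, each run in triplicate.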

Data set [5] in a line: Half-life period after intravenous administration in rat. The format is ADME, organism-based. The note with it: in vivo. The method in brief:
(§1)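 Rats were dosed at 10 mg/kg in PEG/PG/WIP 40/40/20, either by oral gavage or intravenously with the same dose and formulation. Plasma concentrations were followed over 8 h. PK parameters were derived as plasma clearance, apparent terminal half-life, bioavailability and steady-state volume of distribution, reported as average ± SEM.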

A short description of data set [6]: Half-life period after oral administration in rat. The note with it: in vivo. The format is ADME, organism-based. The method in brief: as §1
Data set [7] in a line: Bioavailability after oral administration in rat expressed as percentage. The data set is classed as ADME, organism-based. The note with it: in vivo. The method in brief: as §1
The subject of data set [8] is Rattus norvegicus. Briefly: Ratio of brain/plasma concentration after oral administration in rat expressed as percentage. The format is ADME, organism-based. An outline of the steps: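 Rats dosed at 10 mg/kg by oral gavage in PEG/PG/WIP 40/40/20. Brain and plasma concentrations were measured, and the brain/plasma ratio is given as a percentage (average ± SEM).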

A short description of data set [9]: Volume of distribution at steady state after intravenous administration in rat. The data set is classed as ADME, organism-based. The note with it: in vivo, read-out: Vss. The method in brief: as §1
Data set [10] in a line: Partition coefficient (logD7.4). The note with it: octanol/water, pH 7.4. The format is physicochemical.
In data set [11] the target is T2, 5-hydroxytryptamine receptor 6. Briefly: Antagonism assessed in a functional cAMP binding assay using 5-CT to stimulate human 5-hydroxytryptamine 6 receptor expressed in HEK 293 cells. The format is cell-based, HEK293. The note with it: read-out: pA2 (converted). The method in brief: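 Human 5-HT6 receptor stably expressed in HEK-293 cells; adenylate cyclase (cAMP) activity stimulated with 5-CT. 5-CT concentration–response curves were run with increasing antagonist concentrations, and the shift was analysed by Schild analysis, n = 3.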

Data set [12] is described as follows: In vivo plasma clearance after intravenous administration in rat. The format is ADME, organism-based. The note with it: read-out: Clp. An outline of the steps: as §1
The nature of data set [13]: Dissociation constant was determined.
Data set [14] addresses 5-hydroxytryptamine receptor 2A (Homo sapiens, UniProt P28223). Briefly: Binding constant towards serotonin receptor subtype 5-hydroxytryptamine 2A receptor expressed in 3T3 cells using [3H]-DOB as radioligand.

Chain of 5-hydroxytryptamine receptor 7 (P34969 whole entry): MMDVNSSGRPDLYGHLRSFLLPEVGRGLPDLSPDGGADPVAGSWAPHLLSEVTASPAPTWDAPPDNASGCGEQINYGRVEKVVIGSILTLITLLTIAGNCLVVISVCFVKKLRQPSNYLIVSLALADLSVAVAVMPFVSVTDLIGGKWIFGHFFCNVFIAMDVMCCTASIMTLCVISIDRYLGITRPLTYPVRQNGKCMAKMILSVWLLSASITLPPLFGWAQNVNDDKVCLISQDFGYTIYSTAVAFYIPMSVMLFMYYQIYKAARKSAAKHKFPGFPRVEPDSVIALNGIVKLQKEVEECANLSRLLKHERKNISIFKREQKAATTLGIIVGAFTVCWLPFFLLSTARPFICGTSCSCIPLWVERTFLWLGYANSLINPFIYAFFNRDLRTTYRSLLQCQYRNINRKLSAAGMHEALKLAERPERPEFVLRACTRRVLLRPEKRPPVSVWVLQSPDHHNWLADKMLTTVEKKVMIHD
T2 sequence (P50406 whole entry): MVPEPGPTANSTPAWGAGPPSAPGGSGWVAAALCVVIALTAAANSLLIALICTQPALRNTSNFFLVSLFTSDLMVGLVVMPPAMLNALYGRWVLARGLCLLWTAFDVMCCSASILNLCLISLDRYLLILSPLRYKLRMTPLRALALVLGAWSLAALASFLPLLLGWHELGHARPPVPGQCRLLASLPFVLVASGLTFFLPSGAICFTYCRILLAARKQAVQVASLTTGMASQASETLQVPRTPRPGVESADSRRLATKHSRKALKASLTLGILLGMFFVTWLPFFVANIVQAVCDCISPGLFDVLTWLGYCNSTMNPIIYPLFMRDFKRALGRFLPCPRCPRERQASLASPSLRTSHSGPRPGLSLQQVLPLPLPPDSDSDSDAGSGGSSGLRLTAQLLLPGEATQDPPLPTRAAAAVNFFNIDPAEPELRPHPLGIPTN
Chain of 5-hydroxytryptamine receptor 2A (P28223 whole entry): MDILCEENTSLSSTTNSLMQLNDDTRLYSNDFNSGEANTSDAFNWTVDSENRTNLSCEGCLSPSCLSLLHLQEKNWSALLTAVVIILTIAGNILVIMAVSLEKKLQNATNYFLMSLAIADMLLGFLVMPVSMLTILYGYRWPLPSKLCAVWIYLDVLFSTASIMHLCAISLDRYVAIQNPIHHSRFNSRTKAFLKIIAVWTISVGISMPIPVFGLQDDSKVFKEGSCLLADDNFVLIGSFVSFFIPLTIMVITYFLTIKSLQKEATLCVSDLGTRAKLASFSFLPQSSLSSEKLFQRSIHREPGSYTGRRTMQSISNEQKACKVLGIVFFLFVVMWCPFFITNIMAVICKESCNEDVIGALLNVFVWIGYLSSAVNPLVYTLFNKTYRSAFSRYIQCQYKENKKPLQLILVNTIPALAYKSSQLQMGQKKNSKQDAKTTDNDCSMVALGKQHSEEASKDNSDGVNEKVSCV

For the compound `Nc1ccc(S(=O)(=O)c2cc(Br)nc(N3CCCC3)c2)cc1`, the Ki in data set [1] is above 100000 nM; in data set [2] it was above 10000 nM; in [3], above 100000 nM; in data set [4] it was 1 nM; in data set [14] it was 1450 nM. Also, the values for the half-life in [5] and in [6] were 3.7 h and 3 h, respectively. Also, the bioavailability in [7] was 46%. Moreover, in data set [8], the Ratio stood at 24%. For the same compound, the Vd in data set [9] came to 1.4 L/kg. The same compound returned a logD in [10] of 3.3. For the same compound, the Kb in [11] was 3.16 nM. Moreover, the clearance in [12] was 20 mL/min/kg. Also, in data set [13], the pKa was below 2.
`CNc1cc(S(=O)(=O)c2ccc(N)cc2)cc(Br)n1`: the Ki was above 10000 nM in data set [1], above 10000 nM in data set [2], above 10000 nM in data set [3] and 2.29 nM in data set [4].
Compound `CNc1cc(S(=O)(=O)Nc2ccc(N)cc2)cc(Br)n1` showed a Ki in [4] of 42.7 nM.
Turning to `Nc1ccc(S(=O)(=O)c2cc(Br)nc(N3CCNCC3)c2)cc1`, the Ki is 1120 nM in [1], 20.4 nM in data set [2], above 10000 nM in data set [3] and 0.115 nM in data set [4].
Consider `Nc1ccc(S(=O)(=O)c2cc(Br)nc(Br)c2)cc1`, for which, in data set [4], the Ki was 53.7 nM.
With `CNc1cc(NS(=O)(=O)c2ccc(N)cc2)nc(NC)n1`, the Ki in data set [1] was above 10000 nM; in data set [2], above 10000 nM; in data set [3], above 10000 nM; in data set [4], 55 nM; in [14], above 10000 nM.
